Experimental data from ChEMBL document CHEMBL1152768, “4-Benzyloxy-gamma-sultone derivatives: discovery of a novel family of non-nucleoside inhibitors of human cytomegalovirus and varicella zoster virus” (J Med Chem, 2009).

Assays:
Human alphaherpesvirus 3 [1] = test: Antiviral activity against thymidine kinase expressing Varicella zoster virus Oka infected in human HEL cells assessed reduction in viral plaque formation; assay type: functional, organism-based; details: Human alphaherpesvirus 3, Oka
Outline: (§1)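 Confluent HEL cell monolayers were inoculated with VZV at 20 PFU per well. Residual virus was removed after 2 h, and compound was added at varying concentrations, in duplicate.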

Human alphaherpesvirus 3 [2] = test: Antiviral activity against thymidine kinase deficient Varicella zoster virus 07/1 infected in human HEL cells assessed reduction in viral plaque formation; assay type: functional, organism-based; details: Human alphaherpesvirus 3, HEL; outline: as §1
[3] = Cytotoxicity against human HEL cells assessed as morphological alteration after 3 days; assay type: cell-based
Outline: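 HEL cultures were examined under the microscope. MCC was recorded as the compound concentration causing a microscopically detectable alteration of normal cell morphology.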

[4] = Cytotoxicity against human HEL cells assessed as reduction of growth after 3 days; assay type: cell-based
Outline: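 HEL cells were seeded at 5 × 10³ cells/well and grown 24 h before compound was added at different concentrations. After 3 days at 37 °C, cells were counted with a Coulter counter. CC50, the concentration halving growth relative to untreated controls, was read from plots of cell number (% of control) against concentration.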

Human betaherpesvirus 5 [5] = test: Antiviral activity against wild type HCMV AD169 infected in HEL cells assessed as inhibition of virus-induced cytopathicity; assay type: functional, organism-based; details: Human betaherpesvirus 5, AD169, HEL
Outline: (§2)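 HEL fibroblast cultures infected at 100 PFU input. After 2 h, residual virus was removed and compound-containing medium was added at varying concentrations, in duplicate. Cells were incubated 7 days at 37 °C, ethanol-fixed and Giemsa-stained, and cytopathicity was scored microscopically.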

Human betaherpesvirus 5 [6] = test: Antiviral activity against HCMV Davis infected in human HEL cells assessed inhibition of virus-induced cytopathicity after 7 days postinfection; assay type: functional, organism-based; details: Human betaherpesvirus 5, Davis, 168 h
Outline: (§3)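 HEL fibroblasts were infected at 100 PFU. After 2 h, residual virus was removed and medium with test compound was added at several concentrations, in duplicate. Cells were incubated 7 days at 37 °C, fixed with ethanol and stained with Giemsa.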

Human betaherpesvirus 5 [7] = test: Antiviral activity against HCMV AD169 infected in human HEL cells assessed inhibition of virus-induced cytopathicity after 7 days postinfection; assay type: functional, organism-based; details: Human betaherpesvirus 5, AD169, HEL, 168 h; outline: as §3
Human betaherpesvirus 5 [8] = test: Antiviral activity against ganciclovir-resistant HCMV AD169 clone 4 infected in HEL cells assessed as inhibition of virus-induced cytopathicity; assay type: functional, organism-based; details: Human betaherpesvirus 5, AD169, HEL
Human betaherpesvirus 5 [9] = test: Antiviral activity against cidofovir HCMV AD169 clone 5 infected in human HEL cells assessed as inhibition of virus-induced cytopathicity; assay type: functional, organism-based; details: Human betaherpesvirus 5, AD169, HEL
Human betaherpesvirus 5 [10] = test: Antiviral activity against PMEDAP-resistant HCMV AD169 clone 4 infected in HEL cells assessed as inhibition of virus-induced cytopathicity; assay type: functional, organism-based; details: Human betaherpesvirus 5, AD169, HEL
Human betaherpesvirus 5 [11] = test: Antiviral activity against HPMPA-resistant HCMV AD169 clone 2 mutant infected in HEL cells assessed as inhibition of virus-induced cytopathicity; assay type: functional, organism-based; details: Human betaherpesvirus 5, AD169, HEL
Human betaherpesvirus 5 [12] = test: Antiviral activity against acyclovir-resistant HCMV AD169 clone 1 infected in HEL cells assessed as inhibition of virus-induced cytopathicity; assay type: functional, organism-based; details: Human betaherpesvirus 5, AD169, HEL
Human betaherpesvirus 5 [13] = test: Antiviral activity against wild type HCMV Davis infected in HEL cells assessed as inhibition of virus-induced cytopathicity; assay type: functional, organism-based; details: Human betaherpesvirus 5, Davis; outline: as §2

SMILES	EC50 (Human alphaherpesvirus 3 [1]) [µM]	EC50 (Human alphaherpesvirus 3 [2]) [µM]	EC50 (Human betaherpesvirus 5 [6]) [µM]	EC50 (Human betaherpesvirus 5 [7]) [µM]	MCC at 72 h [3] [µM]	CC50 at 72 h [4] [µM]	EC50 (Human betaherpesvirus 5 [5]) [µM]	EC50 (Human betaherpesvirus 5 [8]) [µM]	EC50 (Human betaherpesvirus 5 [9]) [µM]	EC50 (Human betaherpesvirus 5 [10]) [µM]	EC50 (Human betaherpesvirus 5 [11]) [µM]	EC50 (Human betaherpesvirus 5 [12]) [µM]	EC50 (Human betaherpesvirus 5 [13]) [µM]
Nc1nc2c(ncn2COCCO)c(=O)[nH]1 [ACYCLOVIR]	1.1	72			> 200	733	15						
CCC1(CC)OS(=O)(=O)C=C1OCc1ccccc1	175	155	234	> 400	> 400	200							
Nc1nc2c(ncn2COC(CO)CO)c(=O)[nH]1 [GANCICLOVIR]			3.6		> 400	134	0.7	4.3	4	3.5	1.2	0.69	0.66
CC(C)C1(Cc2ccccc2)OS(=O)(=O)C=C1OCc1ccccc1 (racemic)	> 80	> 16	> 400	> 400	≥ 80	200							
O=c1[nH]c(=O)n([C@H]2C[C@H](O)[C@@H](CO)O2)cc1/C=C/Br [BRIVUDINE]	0.015	140			> 150	600							
CCC1(Cc2ccccc2)OS(=O)(=O)C=C1OCCCCCCc1ccccc1 (racemic)	8.7	8.4	6.4	< 3.2	≥ 20	< 200							
CC(C)CC1(Cc2ccccc2)OS(=O)(=O)C=C1OCc1ccccc1 (racemic)	> 80	> 80	> 400	> 400	≥ 80	102							
CCC1(Cc2ccccc2)OS(=O)(=O)C=C1OCC1CCCCC1 (racemic)	20	7	> 200	> 200	≥ 200	> 200							
CCC1(Cc2ccccc2)OS(=O)(=O)C=C1OCCCCc1ccccc1 (racemic)	6.2	> 20	7.8	> 3.2	≥ 20	99							
CCC1(Cc2ccccc2)OS(=O)(=O)C=C1OCc1ccc(Br)cc1 (racemic)	8.3	6.3	6	10	80	171							
CC1(C(c2ccccc2)c2ccccc2)OS(=O)(=O)C=C1OCc1ccccc1 (racemic)	> 80	> 80	> 400	> 80	≥ 400	200							

Continued, in another order:

EC50 (Human alphaherpesvirus 3 [1]) [µM]	EC50 (Human alphaherpesvirus 3 [2]) [µM]	EC50 (Human betaherpesvirus 5 [6]) [µM]	EC50 (Human betaherpesvirus 5 [7]) [µM]	SMILES	MCC at 72 h [3] [µM]	CC50 at 72 h [4] [µM]	EC50 (Human betaherpesvirus 5 [5]) [µM]	EC50 (Human betaherpesvirus 5 [8]) [µM]	EC50 (Human betaherpesvirus 5 [9]) [µM]	EC50 (Human betaherpesvirus 5 [10]) [µM]	EC50 (Human betaherpesvirus 5 [11]) [µM]	EC50 (Human betaherpesvirus 5 [12]) [µM]	EC50 (Human betaherpesvirus 5 [13]) [µM]
> 3.2	6.5	8.7	9	CCC1(Cc2ccccc2)OS(=O)(=O)C=C1OCCCc1ccccc1 (racemic)	≥ 20	133							
306	> 400	> 200	> 200	CC1(Cc2ccccc2)OS(=O)(=O)C=C1OCc1ccccc1 (racemic)	> 400	68							
80	> 16	> 80	> 400	O=S1(=O)C=C(OCc2ccccc2)C2(CCc3ccccc3C2)O1 (racemic)	≥ 80	131							
6.4	5.9	5.9	7.2	CCC1(Cc2ccccc2)OS(=O)(=O)C=C1OCc1ccc(C)cc1 (racemic)	≥ 16	41.5							
> 400	> 400	> 400	> 400	CCC1(Cc2ccccc2)OS(=O)(=O)C=C1OCC(=O)OC (racemic)	> 400	> 200							
7.3	6.7	8	> 16	CCC1(Cc2ccccc2)OS(=O)(=O)C=C1OCc1cccc(Cl)c1 (racemic)	≥ 20	50							
> 16	> 16	> 400	> 400	C=CCOC1=CS(=O)(=O)OC1(CC)Cc1ccccc1 (racemic)	80	> 200							
